Laboratory results reported in ChEMBL document CHEMBL3576764, “α-Ketoamino acid ester derivatives as promising MAO inhibitors” (Bioorg Med Chem Lett, 2014).

Columns and labels:
[1] = biological target: T1, Amine oxidase [flavin-containing] B (Bos taurus, UniProt P56560); assay: Inhibition of MAO-B in bovine brain mitochondria using benzylamine as substrate
T1 sequence (P56560 whole entry): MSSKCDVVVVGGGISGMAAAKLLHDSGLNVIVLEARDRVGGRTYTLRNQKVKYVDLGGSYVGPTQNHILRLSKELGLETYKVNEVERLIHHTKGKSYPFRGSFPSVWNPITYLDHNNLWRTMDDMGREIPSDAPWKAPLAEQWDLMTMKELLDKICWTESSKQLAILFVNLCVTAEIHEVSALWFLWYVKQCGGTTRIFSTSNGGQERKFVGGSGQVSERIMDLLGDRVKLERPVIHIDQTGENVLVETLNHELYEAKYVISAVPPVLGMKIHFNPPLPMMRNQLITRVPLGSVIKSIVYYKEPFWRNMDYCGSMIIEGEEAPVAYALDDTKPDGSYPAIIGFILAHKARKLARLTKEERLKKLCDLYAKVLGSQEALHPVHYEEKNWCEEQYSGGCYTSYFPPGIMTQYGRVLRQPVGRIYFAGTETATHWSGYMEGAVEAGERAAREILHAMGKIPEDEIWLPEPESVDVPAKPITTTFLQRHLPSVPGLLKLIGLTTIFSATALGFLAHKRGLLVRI

[2] = biological target: T2, Amine oxidase [flavin-containing] A (Rattus norvegicus, UniProt P21396); assay: Inhibition of MAO-A in rat liver mitochondria using serotonin as substrate preincubated with enzyme for 60 mins prior to substrate addition
T2 sequence (P21396 whole entry): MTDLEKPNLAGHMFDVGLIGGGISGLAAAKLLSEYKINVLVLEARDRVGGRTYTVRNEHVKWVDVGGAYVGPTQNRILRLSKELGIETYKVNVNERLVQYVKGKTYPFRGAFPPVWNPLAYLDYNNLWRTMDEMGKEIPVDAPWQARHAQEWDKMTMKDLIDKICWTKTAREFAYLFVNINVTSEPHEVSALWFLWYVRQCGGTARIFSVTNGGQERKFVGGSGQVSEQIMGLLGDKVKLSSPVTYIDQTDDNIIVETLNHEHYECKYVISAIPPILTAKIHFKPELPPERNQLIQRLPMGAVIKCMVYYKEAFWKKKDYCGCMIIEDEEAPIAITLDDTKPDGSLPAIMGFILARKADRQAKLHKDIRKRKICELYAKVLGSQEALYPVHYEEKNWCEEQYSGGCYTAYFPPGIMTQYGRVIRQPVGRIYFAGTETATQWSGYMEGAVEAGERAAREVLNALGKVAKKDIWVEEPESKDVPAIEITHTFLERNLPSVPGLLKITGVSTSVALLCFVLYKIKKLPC

[3] = Selectivity index, ratio of IC50 for MAO-B in bovine brain mitochondria to IC50 for MAO-A in rat liver mitochondria
In short: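 Enzyme source was mitochondria: rat liver for MAO-A, and bovine brain for MAO-B. Compounds were preincubated 60 min with enzyme before substrate was added: serotonin for MAO-A, benzylamine for MAO-B. Clorgyline served as the irreversible, time-dependent reference. Values are reported as IC50, and the selectivity index was derived from the MAO-A and MAO-B IC50s.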

Mus musculus [4] = assay: Toxicity in mouse assessed as mortality up to 250 mg/kg, po; format: organism-based; conditions: in vivo
In short: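 Acute oral toxicity study in male mice, with oral dosing up to 250 mg/kg and mortality recorded.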

Mus musculus [5] = assay: Toxicity in mouse up to dosed through parenteral route; conditions: in vivo

| IC50 [1] | IC50 [2] | Selectivity Index [3] | Structure (SMILES) | Activity (Mus musculus [4]) | Activity (Mus musculus [5]) |
| --- | --- | --- | --- | --- | --- |
| 380 µM | 0.056 µM | 6780 | CC(=O)N1C(=O)C(=O)c2ccccc21 |  |  |
| 790 µM | 0.06 µM | 13200 | COC(=O)C[C@H](NC(=O)c1ccc(NC(=O)C(=O)c2ccccc2NC(C)=O)cc1)C(=O)OC |  |  |
| 460 µM | 0.058 µM | 7930 | COC(=O)C[C@H](NC(=O)C(=O)c1ccccc1NC(C)=O)C(=O)OC |  |  |
| 950 µM | 0.062 µM | 15300 | COC(=O)CCCNC(=O)C(=O)c1ccccc1NC(C)=O |  |  |
| 590 µM | 0.049 µM | 12000 | COC(=O)CCCNC(=O)c1ccc(NC(=O)C(=O)c2ccccc2NC(C)=O)cc1 |  |  |
| 990 µM | 0.083 µM | 11900 | CCOC(=O)c1ccc(NC(=O)C(=O)c2ccccc2NC(C)=O)cc1 |  |  |
| 360 µM | 0.043 µM | 8370 | COC(=O)C(C)(C)NC(=O)c1ccc(NC(=O)C(=O)c2ccccc2NC(C)=O)cc1 |  |  |
| 280 µM | 0.036 µM | 7770 | COC(=O)[C@H](Cc1ccccc1)NC(=O)c1ccc(NC(=O)C(=O)c2ccccc2NC(C)=O)cc1 |  |  |
| 480 µM | 0.072 µM | 6660 | COC(=O)[C@H](CC(C)C)NC(=O)C(=O)c1ccccc1NC(C)=O |  |  |
| 590 µM | 0.068 µM | 8670 | COC(=O)CCCCCNC(=O)C(=O)c1ccccc1NC(C)=O |  |  |
| 380 µM | 0.048 µM | 7910 | COC(=O)C1(NC(=O)c2ccc(NC(=O)C(=O)c3ccccc3NC(C)=O)cc2)CCCC1 |  |  |
| 780 µM | 0.093 µM | 8380 | COC(=O)CCCCCNC(=O)c1ccc(NC(=O)C(=O)c2ccccc2NC(C)=O)cc1 |  |  |

| Structure (SMILES) | IC50 [1] | IC50 [2] | Selectivity Index [3] | Activity (Mus musculus [4]) | Activity (Mus musculus [5]) |
| --- | --- | --- | --- | --- | --- |
| COC(=O)CCNC(=O)c1ccc(NC(=O)C(=O)c2ccccc2NC(C)=O)cc1 | 530 µM | 0.018 µM | 29400 | Non-toxic | Non-toxic |
| COC(=O)CCNC(=O)C(=O)c1ccccc1NC(C)=O | 990 µM | 0.033 µM | 30000 | Non-toxic | Non-toxic |
| COC(=O)[C@@H](NC(=O)c1ccc(NC(=O)C(=O)c2ccccc2NC(C)=O)cc1)C(C)C | 430 µM | 0.0028 µM | 154000 | Non-toxic | Non-toxic |
| COC(=O)[C@H](C)NC(=O)c1ccc(NC(=O)C(=O)c2ccccc2NC(C)=O)cc1 | 730 µM | 0.036 µM | 20300 | Non-toxic | Non-toxic |
